PMC4201343 (ACS Chemical Biology, 2014)
Where a chain is given by its changes, count along the chain named. “Also recorded” adds a separate entry of the source.

Key:
[1] = target: NS3 protease (scNS3-NS4A) (Hepatitis C virus, UniProt Q9WMX2); test: Protease assay; assay type: biochemical; conditions: even at the highest concentrations tested
How it was run: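 Full-length single-chain NS3-4A at 10 nM, in kit HCV protease buffer without DTT with 5% DMSO, cleaving a 5-carboxyfluorescein-labelled peptide substrate; fluorescence read at 520 nm. Test compound was run as a 7-point two-fold dilution series from 100 μM, in duplicate.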

[2] = target: T1, NS3h (Hepatitis C virus genotype 1b, UniProt Q9WMX2); test: ESI mass spectrometry of ebselen-treated NS3h; set-up: species or system hepatitis C virus genotype 1b (con1); conditions: 100 μM ebselen, 1 h, RT
T1 sequence (Q9WMX2 1190-1657 limits assumed): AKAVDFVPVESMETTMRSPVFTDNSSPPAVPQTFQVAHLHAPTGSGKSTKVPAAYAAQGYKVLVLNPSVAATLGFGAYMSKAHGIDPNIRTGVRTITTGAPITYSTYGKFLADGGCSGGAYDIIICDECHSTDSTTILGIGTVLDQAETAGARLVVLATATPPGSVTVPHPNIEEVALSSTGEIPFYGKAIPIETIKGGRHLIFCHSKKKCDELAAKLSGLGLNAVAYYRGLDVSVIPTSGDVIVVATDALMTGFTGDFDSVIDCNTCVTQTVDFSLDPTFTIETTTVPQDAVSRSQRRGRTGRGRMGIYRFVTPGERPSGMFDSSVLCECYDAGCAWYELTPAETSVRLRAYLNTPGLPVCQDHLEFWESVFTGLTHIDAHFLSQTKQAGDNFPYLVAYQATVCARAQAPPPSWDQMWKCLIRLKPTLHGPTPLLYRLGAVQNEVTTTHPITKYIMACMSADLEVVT
How it was run: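 Con1 NS3h was incubated 1 h at RT with 100 μM test compound in 10 mM ammonium acetate pH 7.5, 1% DMSO. It was dialysed against 10 mM ammonium acetate (three changes) and diluted to 0.15 mg/mL in 50:50 acetonitrile/water, 0.2% formic acid. Nano-ESI Q-TOF, positive mode, 3 kV, 0.7 μL/min, 10 min acquisition, compared with untreated and DMSO-treated protein.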

[3] = target: T2, NS3h_1b(con1) C289S (Hepatitis C virus genotype 1b, UniProt Q9WMX2, C1315S); test: DNA binding, ATP hydrolysis and DNA unwinding assays with C289S NS3h; assay type: biochemical, hepatitis C virus genotype 1b (con1); conditions: DNA binding, ATP hydrolysis, DNA unwinding
T2 sequence (Q9WMX2 1190-1657 C1315S limits assumed): T1 sequence (Q9WMX2 1190-1657 limits assumed) with C126S

[4] = test system: HCV genotype 2a isolate (JFH1); conditions: 20 μM of each compound; ref Gastaminza et al.[9]; cited from earlier work
[5] = target: T3, NS3h helicase (Hepatitis C virus genotype 1b, UniProt Q9WMX2); test: Molecular beacon-based helicase; assay type: biochemical, hepatitis C virus genotype 1b (con1); conditions: IC50 Helicase (DNA unwinding), Figure 7B, no DTT
T3 sequence (Q9WMX2 1190-1657 limits assumed): T1 sequence (Q9WMX2 1190-1657 limits assumed)

[6] = target: T4, HCV NS3h (Hepatitis C virus genotype 1b, UniProt Q9WMX2); test: FP-based binding assay, NS3h displacement from Cy5-dT15 DNA; set-up: species or system hepatitis C virus genotype 1b (con1); conditions: for NS3h (% I): percent inhibition of NS3h binding to Cy5-dT15: 100 μM of each compound, 100 µM
T4 sequence (Q9WMX2 1190-1657 limits assumed): T1 sequence (Q9WMX2 1190-1657 limits assumed)
How it was run: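 Fluorescence polarization with Cy5-dT15 and NS3h: excitation 635 nm; parallel and perpendicular emission read at 667 nm; G-factor taken from probe-only wells. % inhibition normalized to DMSO-only (negative) and 200 nM dT20 or 100 μM primuline (positive) controls. Single-point tests at 100 μM. IC50 is the concentration displacing 50% of NS3h from DNA. Reversibility: 10 μM NS3h preincubated 1 h with test compound, then diluted 100–100 000-fold into Cy5-dT15 and compared with untreated controls.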

[7] = target: T5, NS3h_1b(con1) C279S (Hepatitis C virus genotype 1b, UniProt Q9WMX2, C1305S); test: DNA binding, ATP hydrolysis and DNA unwinding assays with C279S NS3h; assay type: biochemical, hepatitis C virus genotype 1b (con1); conditions: DNA binding, ATP hydrolysis, DNA unwinding
T5 sequence (Q9WMX2 1190-1657 C1305S limits assumed): T1 sequence (Q9WMX2 1190-1657 limits assumed) with C116S

[8] = target: T4, HCV NS3h; test: FP-based binding assay, NS3h displacement from Cy5-rU15 RNA; set-up: species or system hepatitis C virus genotype 1b (con1); conditions: IC50 RNA (Cy5-rU15–NS3h complex, RNA:NS3h binding), Figures 1C and 7B titration
How it was run: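 Con1 NS3h bound to 5′-Cy5-labelled rU15 RNA was titrated with test compound. Polarisation was read with excitation 635 nm and emission 667 nm, G-factor from probe-only wells. Values were normalised to DMSO and positive controls and fit to a concentration–response equation (n = 3). IC50 is the concentration reducing complex polarisation by 50%.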

[9] = target: E. coli SSB (Escherichia coli, UniProt P0AGE0); test: FP-based binding assay with SSB in place of NS3h
How it was run: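 Fluorescence polarisation assay with E. coli SSB in place of NS3h, using Cy5-dT15 (or Cy5-rU15 for titrations). Screen compounds were pin-transferred to 100 μM final, 1% DMSO. Excitation 635 nm, emission 667 nm; G-factor from probe-only wells. Percent inhibition was normalised to DMSO and to unlabeled dT20 or 100 μM primuline controls.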

[10] = target: T6, NS3 ATPase (Hepatitis C virus genotype 1b, UniProt Q9WMX2); test: ATPase assay; assay type: biochemical, hepatitis C virus genotype 1b (con1); conditions: Figure 7B
T6 sequence (Q9WMX2 1190-1657 limits assumed): T1 sequence (Q9WMX2 1190-1657 limits assumed)

Sequence of E. coli SSB (P0AGE0 2-178 limits assumed): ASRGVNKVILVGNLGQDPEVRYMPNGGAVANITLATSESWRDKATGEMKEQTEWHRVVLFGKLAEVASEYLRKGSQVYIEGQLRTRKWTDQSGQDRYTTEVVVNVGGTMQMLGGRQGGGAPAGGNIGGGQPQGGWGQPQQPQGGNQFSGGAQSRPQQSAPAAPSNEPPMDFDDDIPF

Structure (SMILES): O=c1c2ccccc2[se]n1-c1ccccc1 [Ebselen, 2-phenyl-1,2-benzisoselenazol-3(2H)-one]
- effect on NS3 protease activity (peptide cleavage by full-length NS3) [1]: no effect
- number of ebselens bound to NS3h (covalent adducts) [2]: 14
- sensitivity to ebselen inhibition compared with wild type [3]: neither protein was more or less sensitive
- HCV (% I): percent inhibition of HCV replication in cells [4]: 83%
- IC50 [5]: ~1000 nM
- reversibility of NS3h inhibition ([6]; 10 μM NS3h treated with 10 μM ebselen for 1 h, then diluted to <0.1 μM ebselen): reversible
- NS3h (% I): percent inhibition of NS3h binding to Cy5-dT15 [6]: 99%
- NS3h (% I): percent inhibition of NS3h binding to Cy5-dT15 ([6]; listed as ebselen): more than 50%
- IC50 ([6]; IC50 DNA (Cy5-dT15–NS3h complex), Figure 1C titration, n = 3): ~1000 nM
- reversibility of NS3h inhibition ([6]; NS3h incubated with 100 μM ebselen, then dialysis): irreversible
- sensitivity to ebselen inhibition compared with wild type [7]: neither protein was more or less sensitive
- IC50 [8]: ~1000 nM
- effect on SSB binding to DNA or RNA ([9]; Cy5-dT15 or Cy5-rU15, Figure 1D titration): no effect; also recorded: did not inhibit
- inhibition at 100 µM ([9]; read-out: SSB (% I): percent inhibition of SSB binding to Cy5-dT15): 3%
- IC50 [10]: ~1000 nM
